Experimental data from ChEMBL document CHEMBL3102834, “Discovery of 5-substituted pyrrolo[2,3-d]pyrimidine antifolates as dual-acting inhibitors of glycinamide ribonucleotide formyltransferase and 5-aminoimidazole-4-carboxamide ribonucleotide formyltransferase in de novo purine nucleotide biosynthesis: implications of inhibiting …” (J Med Chem, 2013).
Activity calls are given as the source filed them. No cut-off for these calls is given here.

Legend:
[1] = Cytotoxicity against chinese hamster R2(VC) cells after 96 hrs by CellTitre-Blue fluorescence assay; type: functional, cell-based; conditions: Cricetulus griseus
Method in brief: (§1)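 CHO sublines were grown in FF-RPMI/DFBS; transfectants were maintained with G418. Cells were exposed to antifolate (0–1 μM) for 96 h at 37 °C with 2 nM LCV (RT16) or 25 nM LCV (R2/PCFT4). PC43-10 cells were grown in standard RPMI1640/DFBS instead. FRα specificity was tested by adding 200 nM folic acid. Viable cells were read by CellTiter-Blue fluorescence (ex 560/em 590), and IC50 was taken from dose–response curves; means of 3–10 experiments.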

[2] = biological target: Folate receptor alpha (Homo sapiens) (UniProt P15328); experiment: Displacement of [3H]folic acid from human FRalpha expressed in chinese hamster RT16 cells after 15 mins by scintillation counting analysis; type: cell-based
Method in brief: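 FRα-expressing RT16 CHO cells (~1.5 × 10^6) were grown as monolayers. Bound folates were stripped with ice-cold acetate buffer (pH 3.5), then neutralised with HEPES-buffered saline (pH 7.4). Cells were then competed with [3H]folic acid against graded unlabelled ligand. Bound label read by scintillation, normalised to Folin-phenol protein (pmol/mg). Relative affinity = inverse molar ratio for 50% displacement, folic acid set at 1. Three experiments.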

[3] = Cytotoxicity against chinese hamster PC43-10 cells expressing human RFC after 96 hrs by CellTitre-Blue fluorescence assay; type: functional, cell-based; conditions: Cricetulus griseus, PC43-10, 96 h; method in brief: as §1
[4] = system: R2; experiment: Cytotoxicity against chinese hamster R2 cells after 96 hrs by CellTitre-Blue fluorescence assay; conditions: Cricetulus griseus, R2, 96 h
[5] = system: KB; experiment: Cell cycle arrest in human KB cells assessed as accumulation at G2/M phase at 1 uM after 96 hrs by propidium iodide staining-based flow cytometry (reference value: 13.2%); type: functional
[6] = system: KB; experiment: Cell cycle arrest in human KB cells assessed as accumulation at S phase at 1 uM after 96 hrs by propidium iodide staining-based flow cytometry (reference value: 15.9%); type: functional
[7] = system: KB; experiment: Cell cycle arrest in human KB cells assessed as accumulation at G1/G0 phase at 1 uM after 96 hrs by propidium iodide staining-based flow cytometry (reference value: 67.4%); type: functional
[8] = system: KB; experiment: Cell cycle arrest in human KB cells assessed as accumulation at sub-G1 phase at 1 uM after 96 hrs by propidium iodide staining-based flow cytometry (reference value: 3.5%); type: functional
[9] = system: KB; experiment: Cytotoxicity against human KB cells expressing human RFC/FRalpha/PCFT assessed as depletion of ATP pools at 1 uM after 24 hrs by ion-pair HPLC analysis; type: functional
Method in brief: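 KB cells in FF-RPMI/10% DFBS with 2 mM glutamine and 2 nM LCV were exposed to 1 μM drug for 24 h. They were trypsinized and washed, and nucleotides were extracted. ATP was quantified by reversed-phase ion-pair HPLC on a C18 column. Results are means ± standard errors.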

[10] = system: KB; experiment: Cytotoxicity against human KB cells expressing human RFC/FRalpha/PCFT after 96 hrs by CellTitre-Blue fluorescence assay in presence of thymidine/adenosine; type: functional, cell-based
Method in brief: (§2)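 KB cells were grown in FF-RPMI with DFBS and 2 nM LCV, exposed to antifolate (0–1 μM) for 96 h at 37 °C, and read by CellTiter-Blue fluorescence. IC50 was taken from dose–response curves relative to untreated cells. Protection arms added adenosine 60 μM, thymidine 10 μM, AICA 320 μM, or folic acid 200 nM. Means of 3–10 experiments.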

[11] = system: KB; experiment: Cytotoxicity against human KB cells expressing human RFC/FRalpha/PCFT after 96 hrs by CellTitre-Blue fluorescence assay in presence of adenosine/AICA/thymidine; type: functional, cell-based; method in brief: as §2
[12] = system: KB; experiment: Cytotoxicity against human KB cells expressing human RFC/FRalpha/PCFT after 96 hrs by CellTitre-Blue fluorescence assay in presence of folic acid; type: functional, cell-based; method in brief: as §2
[13] = system: KB; experiment: Cytotoxicity against human KB cells expressing human RFC/FRalpha/PCFT after 96 hrs by CellTitre-Blue fluorescence assay; type: functional, cell-based; method in brief: as §2
[14] = Cytotoxicity against chinese hamster RT16 cells expressing human FRalpha after 96 hrs by CellTitre-Blue fluorescence assay; type: functional, cell-based; conditions: Cricetulus griseus, RT16, 96 h; method in brief: as §1
[15] = Cytotoxicity against chinese hamster RT16 cells expressing human FRalpha after 96 hrs by CellTitre-Blue fluorescence assay in presence of folic acid; type: functional, cell-based; conditions: Cricetulus griseus, RT16, 96 h; method in brief: as §1
[16] = system: KB; experiment: Cell cycle arrest in human KB cells assessed as accumulation at G1/G0 phase at 1 uM after 48 hrs by propidium iodide staining-based flow cytometry relative to control; type: functional
[17] = (§3) Inhibition of GARFTase in human KB cells assessed as incorporation of [14C]-glycine into [14C]-formyl GAR incubated 30 mins prior to [14C]-glycine addition measured after 16 hrs by radiometric assay in presence of azaserin; type: cell-based
Method in brief: (§4)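 KB cells were preincubated 1 h in folate- and glutamine-free medium with 2 nM LCV and a range of drug concentrations. Azaserine (4 μM final) was added for 30 min, then 2 mM glutamine and [14C(U)]glycine (0.1 mCi/L) for 16 h at 37 °C. TCA extracts were ether-washed and run on AG1×8 anion exchange. [14C]formyl GAR was measured per mg protein, and IC50 was set against DMSO controls; three experiments.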

[18] = system: KB; experiment: as §3; type: cell-based; method in brief: as §4
[19] = system: KB; experiment: Induction of apoptosis in human KB cells assessed as viable cells at 1 uM after 96 hrs by Annexin V-FITC/7-AAD staining-based flow cytometry (RVB = 89.6%); type: functional; conditions: read-out: Activity
[20] = system: KB; experiment: Induction of apoptosis in human KB cells assessed as necrotic cells at 1 uM after 96 hrs by Annexin V-FITC/7-AAD staining-based flow cytometry (RVB = 7.80%); type: functional
[21] = system: KB; experiment: Induction of apoptosis in human KB cells assessed as late apoptotic cells at 1 uM after 96 hrs by Annexin V-FITC/7-AAD staining-based flow cytometry (reference value: 2.09%); type: functional
[22] = system: KB; experiment: Induction of apoptosis in human KB cells assessed as early apoptotic cells at 1 uM after 96 hrs by Annexin V-FITC/7-AAD staining-based flow cytometry (reference value: 0.485%); type: functional
[23] = system: KB; experiment: Cytotoxicity against human KB cells at 1 mM after 96 hrs by CellTitre-Blue fluorescence assay; type: functional; conditions: read-out: GI
Method in brief: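 KB cells were exposed for 96 h at 37 °C to metformin (0–10 mM) or AICA (0–2 mM) in FF-RPMI/DFBS with 2 nM LCV. Growth was read by CellTiter-Blue fluorescence relative to drug-free cells.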

[24] = biological target: Bifunctional purine biosynthesis protein ATIC (Homo sapiens) (UniProt P31939); experiment: Inhibition of AICARFTase in human KB cells assessed as phosphorylated AMPK at 1 mM after 48 hrs by Western blot analysis; type: cell-based
Method in brief: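 KB cells were treated for 48 h with 10 μM thymidine, or with AMPK activators (metformin 10 mM, AICA 1 mM, AICAR 1 mM) against a water/DMSO vehicle. Cells were sonicated in 10 mM Tris-HCl pH 7.0 with protease/phosphatase inhibitors. 90 μg protein was run on 4–20% SDS gels and blotted for phospho-AMPK, total AMPK and β-actin, with infrared detection.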

[25] = system: R2; experiment: Cytotoxicity against chinese hamster R2 cells expressing human PCFT4 after 96 hrs by CellTitre-Blue fluorescence assay; type: functional, cell-based, Cricetulus griseus; conditions: R2, 96 h

Folate receptor alpha (Homo sapiens), sequence (P15328 25-234 limits assumed): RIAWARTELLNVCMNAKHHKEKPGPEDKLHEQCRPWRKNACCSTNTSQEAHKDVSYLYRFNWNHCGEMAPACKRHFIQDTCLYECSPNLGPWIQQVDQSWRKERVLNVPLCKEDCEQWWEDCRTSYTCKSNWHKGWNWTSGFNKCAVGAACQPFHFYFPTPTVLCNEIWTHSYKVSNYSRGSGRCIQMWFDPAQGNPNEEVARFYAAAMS
Bifunctional purine biosynthesis protein ATIC (Homo sapiens), sequence (P31939 whole entry, looked up): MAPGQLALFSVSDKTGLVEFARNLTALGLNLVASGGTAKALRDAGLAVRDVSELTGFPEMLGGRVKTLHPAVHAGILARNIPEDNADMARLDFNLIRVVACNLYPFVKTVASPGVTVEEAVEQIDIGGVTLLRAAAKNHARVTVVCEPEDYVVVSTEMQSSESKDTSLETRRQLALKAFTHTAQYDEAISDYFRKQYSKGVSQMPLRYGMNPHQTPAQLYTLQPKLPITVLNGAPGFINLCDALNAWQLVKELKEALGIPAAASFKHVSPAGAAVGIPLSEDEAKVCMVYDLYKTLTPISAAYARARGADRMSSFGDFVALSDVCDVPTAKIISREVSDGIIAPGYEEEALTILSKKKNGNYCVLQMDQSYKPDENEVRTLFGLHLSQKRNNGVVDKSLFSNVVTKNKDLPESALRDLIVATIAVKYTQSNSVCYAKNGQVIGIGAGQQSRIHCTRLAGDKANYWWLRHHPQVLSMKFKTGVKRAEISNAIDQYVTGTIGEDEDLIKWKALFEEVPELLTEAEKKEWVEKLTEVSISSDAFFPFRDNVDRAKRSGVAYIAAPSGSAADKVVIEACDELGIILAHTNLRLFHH

In the case of Nc1nc2c(c(=O)[nH]1)C[C@@H](CCc1ccc(C(=O)N[C@@H](CCC(=O)O)C(=O)O)cc1)CN2 [LOMETREXOL], the IC50 [1] is reported as over 1000 nM.

With CN(Cc1cnc2nc(N)nc(N)c2n1)c1ccc(C(=O)N[C@@H](CCC(=O)O)C(=O)O)cc1 [METHOTREXATE] the inhibition [2] was “inactive” and the IC50 [1] was over 1000 nM.

Nc1nc2[nH]c(CCCc3ccc(C(=O)N[C@@H](CCC(=O)O)C(=O)O)cc3)cc2c(=O)[nH]1 showed an IC50 [1] of over 1000 nM, an IC50 [3] of 649 nM and an IC50 [4] of over 1000 nM.

In the case of Nc1nc2[nH]cc(CCc3ccc(C(=O)N[C@@H](CCC(=O)O)C(=O)O)cc3)c2c(=O)[nH]1 [PEMETREXED], the Activity [5] is reported as 7.5%, the Activity [6] is reported as 27.5% and the Activity [7] is reported as 47.8%. The Activity [8] was 17.3%, the inhibition at 1 µM [9] was 60% and the Activity [10] was “inactive”. For the same compound, the Activity [11] was “Active”, the IC50 [12] was 690 nM and the IC50 [13] was 9.94 nM. For the same compound, the IC50 [1] was over 1000 nM, the IC50 [14] was 18.2 nM and the IC50 [15] was over 1000 nM. For the same compound, the IC50 [3] was 30.6 nM, the Activity [16] was “Active” and the IC50 [17] was 11.7 nM. The inhibition [18] was “Dose-dependent effect”, the viability at 1 µM [19] was 64.6% and the Activity [20] was 0.271%. For the same compound, the Activity [21] was 4.56%, the Activity [22] was 30.6% and the IC50 [4] was over 1000 nM.

For NC(=O)c1[nH]cnc1N, the inhibition of growth at 1000 µM [23] was 20% and the inhibition [24] was “inactive”.

With Nc1nc2[nH]cc(CCCCCCc3ccc(C(=O)N[C@@H](CCC(=O)O)C(=O)O)cc3)c2c(=O)[nH]1 the IC50 [1] was over 1000 nM, the IC50 [25] was over 1000 nM and the IC50 [15] was over 1000 nM. It also gave an IC50 [4] of over 1000 nM.

Work on Nc1nc2[nH]cc(Cc3ccc(C(=O)N[C@@H](CCC(=O)O)C(=O)O)cc3)c2c(=O)[nH]1 yielded an IC50 [1] of over 1000 nM, an IC50 [25] of over 1000 nM and an IC50 [15] of over 1000 nM. For the same compound, the IC50 [4] was over 1000 nM.
